Test results as given in ChEMBL document CHEMBL2311431, “Synthesis and biological evaluation of some 5-arylidene-2-(1,3-thiazol-2-ylimino)-1,3-thiazolidin-4-ones as dual anti-inflammatory/antimicrobial agents” (Bioorg Med Chem, 2013).
Converted amounts (≈) assume the structure as drawn.

Tests used:
[1] = tested on: Aspergillus fumigatus; assay: Antifungal activity against Aspergillus fumigatus after 72 hrs by serial dilution technique; assay type: functional
How it was run: (§1)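 Serial dilution in malt broth; compounds from 1 mg/ml stocks in 5% DMSO; 72 h at 28 °C. MIC is the lowest concentration with no visible growth under a binocular microscope. Run in duplicate, repeated three times.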

[2] = tested on: Listeria monocytogenes; assay: Bactericidal activity against Listeria monocytogenes NCTC 7973 after 72 hrs by serial subcultivation method; assay type: functional; settings: NCTC 7973, 72 h
[3] = tested on: Micrococcus flavus; assay: Antibacterial activity against Micrococcus flavus ATCC 10240 after 24 hr by microdilution test; assay type: functional; settings: ATCC 10240, 24 h
How it was run: (§2)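 Broth microdilution in LB medium, about 1.0×10^4 cfu per well; compounds from 1 mg/ml stocks in 5% DMSO. Incubated 24 h. MIC is the lowest concentration with no visible growth under a binocular microscope. Run in duplicate, repeated three times.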

[4] = tested on: Talaromyces funiculosus; assay: Antifungal activity against Penicillium funiculosum ATCC 36839 after 72 hrs by serial dilution technique; assay type: functional; settings: ATCC 36839, 72 h; how it was run: as §1
[5] = tested on: Escherichia coli; assay: Bactericidal activity against Escherichia coli ATCC 35210 after 72 hrs by serial subcultivation method; assay type: functional; settings: ATCC 35210, 72 h
[6] = tested on: Trichoderma viride; assay: Fungicidal activity against Trichoderma viride IAM 5061 after 72 hrs by serial subcultivation method; assay type: functional; settings: IAM 5061, 72 h
[7] = tested on: Pseudomonas aeruginosa; assay: Bactericidal activity against Pseudomonas aeruginosa ATCC 27853 after 72 hrs by serial subcultivation method; assay type: functional; settings: ATCC 27853, 72 h
[8] = tested on: Pseudomonas aeruginosa; assay: Antibacterial activity against Pseudomonas aeruginosa ATCC 27853 after 24 hr by microdilution test; assay type: functional; settings: ATCC 27853, 24 h; how it was run: as §2
[9] = tested on: Staphylococcus aureus; assay: Bactericidal activity against Staphylococcus aureus ATCC 6538 after 72 hrs by serial subcultivation method; assay type: functional; settings: ATCC 6538, 72 h
[10] = tested on: Aspergillus niger; assay: Fungicidal activity against Aspergillus niger ATCC 6275 after 72 hrs by serial subcultivation method; assay type: functional; settings: ATCC 6275, 72 h
[11] = tested on: Mus musculus; assay: Acute toxicity in AKR mouse up to 0.5 mmol/kg, ip; assay type: organism-based; settings: in vivo
[12] = tested on: Trichoderma viride; assay: Antifungal activity against Trichoderma viride IAM 5061 after 72 hrs by serial dilution technique; assay type: functional; settings: IAM 5061, 72 h; how it was run: as §1
[13] = tested on: Micrococcus flavus; assay: Bactericidal activity against Micrococcus flavus ATCC 10240 after 72 hrs by serial subcultivation method; assay type: functional; settings: ATCC 10240, 72 h
[14] = tested on: Staphylococcus aureus; assay: Antibacterial activity against Staphylococcus aureus ATCC 6538 after 24 hr by microdilution test; assay type: functional; settings: ATCC 6538, 24 h; how it was run: as §2
[15] = tested on: Talaromyces funiculosus; assay: Fungicidal activity against Penicillium funiculosum ATCC 36839 after 72 hrs by serial subcultivation method; assay type: functional; settings: ATCC 36839, 72 h
[16] = tested on: Aspergillus fumigatus; assay: Fungicidal activity against Aspergillus fumigatus after 72 hrs by serial subcultivation method; assay type: functional
[17] = tested on: Escherichia coli; assay: Antibacterial activity against Escherichia coli ATCC 35210 after 24 hr by microdilution test; assay type: functional; settings: ATCC 35210, 24 h; how it was run: as §2
[18] = tested on: Bacillus cereus; assay: Bactericidal activity against Bacillus cereus clinical isolate after 72 hrs by serial subcultivation method; assay type: functional
[19] = tested on: Penicillium ochrochloron; assay: Antifungal activity against Penicillium ochrochloron ATCC 9112 after 72 hrs by serial dilution technique; assay type: functional; settings: ATCC 9112, 72 h; how it was run: as §1
[20] = molecular target: T1, Prostaglandin G/H synthase 1 (Ovis aries) (UniProt P05979); assay: Inhibition of ovine COX1 assessed as inhibition of PGF2a production by enzyme immunoassay; parameters: concentration or dose not given beside the values; settings: concentration not given here
T1 sequence (whole entry): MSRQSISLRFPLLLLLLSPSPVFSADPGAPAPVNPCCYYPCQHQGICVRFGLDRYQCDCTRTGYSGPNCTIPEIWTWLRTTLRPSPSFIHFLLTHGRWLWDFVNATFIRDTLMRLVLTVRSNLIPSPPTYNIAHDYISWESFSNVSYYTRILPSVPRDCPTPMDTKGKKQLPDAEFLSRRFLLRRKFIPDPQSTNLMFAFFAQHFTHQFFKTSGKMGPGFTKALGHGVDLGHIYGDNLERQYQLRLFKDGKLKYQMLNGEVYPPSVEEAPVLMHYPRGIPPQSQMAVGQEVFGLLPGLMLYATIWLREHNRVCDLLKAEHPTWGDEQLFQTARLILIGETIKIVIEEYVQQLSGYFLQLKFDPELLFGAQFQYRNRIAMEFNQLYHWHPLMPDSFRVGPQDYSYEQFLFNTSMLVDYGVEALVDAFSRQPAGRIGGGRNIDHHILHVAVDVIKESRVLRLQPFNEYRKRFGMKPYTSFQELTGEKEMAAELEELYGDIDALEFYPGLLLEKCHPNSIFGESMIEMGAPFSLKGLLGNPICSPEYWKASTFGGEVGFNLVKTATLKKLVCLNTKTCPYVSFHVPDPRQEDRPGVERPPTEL
How it was run: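 Ovine COX-1 from a commercial screening kit, tested with 0.1 µM arachidonic acid, which is below the saturating level. COX-derived PGH2 is reduced by SnCl2 to PGF2a, quantified by enzyme immunoassay with a broad prostaglandin antibody. At least triplicate.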

[21] = tested on: Penicillium ochrochloron; assay: Fungicidal activity against Penicillium ochrochloron ATCC 9112 after 72 hrs by serial subcultivation method; assay type: functional; settings: ATCC 9112, 72 h
[22] = tested on: Aspergillus niger; assay: Antifungal activity against Aspergillus niger ATCC 6275 after 72 hrs by serial dilution technique; assay type: functional; settings: ATCC 6275, 72 h; how it was run: as §1
[23] = tested on: Mus musculus; assay: Antiinflammatory activity in AKR mouse assessed as inhibition of carrageenan-induced paw edema at 0.01 mmol/kg, ip measured after 3.5 hrs of carrageenan-challenge; assay type: functional
How it was run: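 AKR mice of both sexes (pregnant females excluded), 6-10 per group, fasted during the experiment. Edema induced by intradermal 0.05 mL of 2% carrageenin into the right hind paw. Compound given at 0.01 mmol/kg ip, suspended in water with Tween-80, at the same time as carrageenin.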

[24] = tested on: Aspergillus flavus; assay: Fungicidal activity against Aspergillus flavus ATCC 9643 after 72 hrs by serial subcultivation method; assay type: functional; settings: ATCC 9643, 72 h
[25] = tested on: Aspergillus flavus; assay: Antifungal activity against Aspergillus flavus ATCC 9643 after 72 hrs by serial dilution technique; assay type: functional; settings: ATCC 9643, 72 h; how it was run: as §1
[26] = tested on: Listeria monocytogenes; assay: Antibacterial activity against Listeria monocytogenes NCTC 7973 after 24 hr by microdilution test; assay type: functional; settings: NCTC 7973, 24 h; how it was run: as §2
[27] = Inhibition of soybean lipoxygenase assessed as inhibition of sodium linolate conversion to 13-hydroperoxylinoleic acid after 4 mins by spectrophotometry; parameters: species or system Glycine max; settings: read-out: IC50
[28] = tested on: Bacillus cereus; assay: Antibacterial activity against Bacillus cereus clinical isolate after 24 hr by microdilution test; assay type: functional; how it was run: as §2

Structure (SMILES) | MIC [1] [µM] | MBC [2] [µM] | MIC [3] [µM] | MIC [4] [µM] | MBC [5] [µM] | MFC [6] [µM] | MBC [7] [µM] | MIC [8] [µM] | MBC [9] [µM] | MFC [10] [µM] | Activity [11] | MIC [12] [µM] | MBC [13] [µM] | MIC [14] [µM] | MFC [15] [µM] | MFC [16] [µM] | MIC [17] [µM] | MBC [18] [µM] | MIC [19] [µM] | inhibition [20] [%] | further results
O=C1N/C(=N\c2nc(-c3ccccc3)cs2)S/C1=C\c1cccc(Cl)c1 | 19 (≈ 7.56 µg/mL) | 50.4 (≈ 20.1 µg/mL) | 25.2 (≈ 10 µg/mL) | 19 (≈ 7.56 µg/mL) | 50.4 (≈ 20.1 µg/mL) | 25.2 (≈ 10 µg/mL) | 50.4 (≈ 20.1 µg/mL) | 25.2 (≈ 10 µg/mL) | 50.4 (≈ 20.1 µg/mL) | 25.2 (≈ 10 µg/mL) | Non-toxic | 12.6 (≈ 5.01 µg/mL) | 50.4 (≈ 20.1 µg/mL) | 25.2 (≈ 10 µg/mL) | 25.2 (≈ 10 µg/mL) | 25.2 (≈ 10 µg/mL) | 25.2 (≈ 10 µg/mL) | 25.2 (≈ 10 µg/mL) | 19 (≈ 7.56 µg/mL) | 65 | MFC [21]: 25.2 µM (≈ 10 µg/mL); MIC [22]: 19 µM (≈ 7.56 µg/mL); inhibition in vivo at 10 µmol/kg [23]: 51%; MFC [24]: 25.2 µM (≈ 10 µg/mL); MIC [25]: 19 µM (≈ 7.56 µg/mL); MIC [26]: 25.2 µM (≈ 10 µg/mL); IC50 [27]: 88 µM; MIC [28]: 25.2 µM (≈ 10 µg/mL)
O=C1N/C(=N\c2nc(-c3ccccc3)cs2)S/C1=C\c1ccccc1 | 19 (≈ 6.91 µg/mL) | 27 (≈ 9.81 µg/mL) | 27 (≈ 9.81 µg/mL) | 19 (≈ 6.91 µg/mL) | 108 (≈ 39.3 µg/mL) | 25.2 (≈ 9.16 µg/mL) | 108 (≈ 39.3 µg/mL) | 27 (≈ 9.81 µg/mL) | 108 (≈ 39.3 µg/mL) | 25.2 (≈ 9.16 µg/mL) | Non-toxic | 12.6 (≈ 4.58 µg/mL) | 27 (≈ 9.81 µg/mL) | 54 (≈ 19.6 µg/mL) | 25.2 (≈ 9.16 µg/mL) | 25.2 (≈ 9.16 µg/mL) | 54 (≈ 19.6 µg/mL) | 27 (≈ 9.81 µg/mL) | 19 (≈ 6.91 µg/mL) | 67 | MFC [21]: 25.2 µM (≈ 9.16 µg/mL); MIC [22]: 19 µM (≈ 6.91 µg/mL); inhibition in vivo at 10 µmol/kg [23]: 59.3%; MFC [24]: 25.2 µM (≈ 9.16 µg/mL); MIC [25]: 19 µM (≈ 6.91 µg/mL); MIC [26]: 27 µM (≈ 9.81 µg/mL); IC50 [27]: 66 µM; MIC [28]: 6.8 µM (≈ 2.47 µg/mL)
Cc1cnc(/N=C2\NC(=O)/C(=C/c3ccc([N+](=O)[O-])cc3)S2)s1 | 15.8 (≈ 5.47 µg/mL) | 29 (≈ 10 µg/mL) | 29 (≈ 10 µg/mL) | 15.8 (≈ 5.47 µg/mL) | 232 (≈ 80.4 µg/mL) | 31.5 (≈ 10.9 µg/mL) | 116 (≈ 40.2 µg/mL) | 29 (≈ 10 µg/mL) | 232 (≈ 80.4 µg/mL) | 31.5 (≈ 10.9 µg/mL) | Non-toxic | 15.8 (≈ 5.47 µg/mL) | 29 (≈ 10 µg/mL) | 116 (≈ 40.2 µg/mL) | 31.5 (≈ 10.9 µg/mL) | 31.5 (≈ 10.9 µg/mL) | 116 (≈ 40.2 µg/mL) | 29 (≈ 10 µg/mL) | 15.8 (≈ 5.47 µg/mL) | 68 | MFC [21]: 31.5 µM (≈ 10.9 µg/mL); MIC [22]: 15.8 µM (≈ 5.47 µg/mL); inhibition in vivo at 10 µmol/kg [23]: 55.4%; MFC [24]: 31.5 µM (≈ 10.9 µg/mL); MIC [25]: 15.8 µM (≈ 5.47 µg/mL); MIC [26]: 29 µM (≈ 10 µg/mL); IC50 [27]: 79 µM; MIC [28]: 29 µM (≈ 10 µg/mL)
